core dimer inh: HCV core protein dimerization inhibition; TR-FRET GST/Flag-core106 dimerization, 1536-well; inhibition, % at 5 µM; 300,000 tested, 0.33% active; AID 1899;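 active = inhibition above the mean of all tested compounds plus 3 SD, set per screening campaign, cut at about 45% in these data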
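test system = GST/Flag-tagged HCV core106 proteins | probe or stimulus = Eu donor and XL665 acceptor anti-tag antibodies | times = compound-protein-antibody incubation 4 h at 22.5 °C | signal = TR-FRET, excitation 340 nm, emission 617 and 671 nm | measure = percent inhibition of core106 dimerization signal | controls = wells lacking GST-core106 and wells with excess unlabelled core106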
IMP-1 inh: inhibitors of Pseudomonas aeruginosa IMP-1 metallo-beta-lactamase. inhibition, % at 5.6 µM. 290,000 tested, 0.45% active. purified IMP-1, nitrocefin hydrolysis, epi-absorbance fluorescence;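 active = inhibition above the mean plus 3 SD of all compounds in the same screening run, cut at about 4.5% in these data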;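 note: 0% = IMP-1 with DMSO and 100% = DMSO wells lacking enzyme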
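Test system: recombinant IMP-1 enzyme, purified / Medium: HEPES buffer pH 7.1 with ZnSO4 and Brij 35 / Doses: single dose, 5.6 µM / Times: 25 °C, 15 min preincubation, 25 min reaction / Detection: Epi-absorbance via hydrolysed-nitrocefin quenching of white-plate fluorescence, 480/530 nm, EDTA stop / Evaluation: percent inhibition from optical density relative to buffer-blank wells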
VIM-2 inhibitor: blocks Pseudomonas aeruginosa VIM-2 metallo-beta-lactamase | purified VIM-2, nitrocefin hydrolysis, epi-absorbance fluorescence | inhibition, % at 5.6 µM | AID 1527 | 290,000 tested, 0.89% active;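 active = inhibition above the mean of all tested compounds plus 3 SD, cutoff set per screening run, cut at about 7.5% in these data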;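 note: red hydrolysis product quenches plate fluorescence so inhibitors raise well fluorescence; 0% = enzyme with DMSO and 100% = DMSO without enzyme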
NadD inh: NadD (S. aureus) enzyme inhibition | purified NadD enzyme, colorimetric absorbance read-out | inhibition, % at 20 µM | 360,000 tested, 0.78% active | AID 602399; in the data active = inhibition above about 26%
* hit, by the source's call; . = not tested or not shown. Most compounds without a hit are left out; they make up all but 1.9% or so of the library.

SMILES	core dimer inh	IMP-1 inh	VIM-2 inhibitor	NadD inh
Cc1nc2nc(-c3cccs3)[nH]c2cc1Br	13	.	.	-7
CCC(C)C(NC(=O)c1ccccc1)C(=O)N1CCN(C(=O)c2ccccc2)CC1 (stereo not drawn)	.	.	.	7
CCOC(=O)Nc1ccc2c(CN3CCN(S(=O)(=O)c4ccccc4F)CC3)cc(=O)oc2c1	.	.	.	6
O=C(NCCCn1ccnc1)C(=O)NCC1OCCCN1S(=O)(=O)c1ccccc1 (stereo not drawn)	-4	10*	-1	-5
CC(=O)Oc1ccc(Cn2c(C)c(C(=O)NCc3cccc(C(F)(F)F)c3)sc2=O)cc1	.	.	.	-9
Cc1cc(C)n(CC(=O)N2CCCC(N3CCN(c4ccc(F)cc4)CC3)C2)n1 (stereo not drawn)	1	-1	0	-4
Cc1ccc(CSC2=Nc3ccccc3C3=NC(CC(=O)NCc4ccco4)C(=O)N23)cc1 (stereo not drawn)	64*	-1	-1	27
O=C(Nc1ccc(Br)cc1Cl)c1cnccn1	68*	-1	0	-1
O=C1CC(/C=C/c2ccco2)=Nc2ccccc2N1	58*	-3	-1	28
COc1cc2[nH]c(=O)c(C(=O)NCc3ccc(F)cc3)c(O)c2cc1OC	.	-4	-2	0
COc1cccc(NC(=O)Cn2c3ccccc3c3nc4n(c(=O)c32)CCCS4)c1	7	4.8*	2	19
O=C(N/N=C/c1ccc(Cl)cc1Cl)c1cccc(N2CCCC2=O)c1	-2	-1	0	-5
CNC(=S)N1N=C(c2cccs2)CC1c1ccc(F)cc1 (stereo not drawn)	8	0	0	-10
Cc1ccc(Cc2c(-c3ccc(C)cc3)nc3ccc(Br)cn23)cc1	.	.	.	11
CCn1c(SCC(=O)Nc2sc3c(c2C(N)=O)CCC(C)C3)nnc1-c1ccco1 (stereo not drawn)	56*	0	-3	27
CCCCn1c(N)c(N(C)C(=O)c2cc3c(F)cccc3s2)c(=O)[nH]c1=O	.	.	.	1
COC(=O)c1c(NC(=O)c2ccnn2C)sc(C)c1C	3	4.7*	0	1
Cc1ccc(-n2cccc2/C=C2\C(=N)N3N=C(c4ccco4)SC3=NC2=O)cc1	21	1	-1	47*
Cc1ccc(-n2cccc2/C=C2/C(=N)N3C(=NC2=O)SN=C3S(C)(=O)=O)cc1	57*	-1	-5	16
COCCC(=O)N1CCC(Oc2ccc(C(=O)N3CCCC(OC)C3)cc2)CC1 (stereo not drawn)	2	-1	-2	-3
O=C1/C(=C/c2cccs2)SC(=S)N1NS(=O)(=O)c1ccccc1	4	9.0*	0	2
CCOc1ccc(-c2nn(-c3ccccc3)cc2/C=C2\SC(N)=NC2=O)cc1C	4	-3	-1	32*
CCOc1cc(/C=C2\CCCc3c2nc2ccccc2c3C(=O)O)ccc1OC	-3	6.9*	3	-4
CCc1nn(CC(=O)NCCN2CCN(C)CC2)c(=O)c2cc3c(OC)cccc3n12	-9	-2	12*	-6
Clc1ccc(Sc2ccc(/C=N/n3cnnc3)o2)cc1	5	-2	-4	0
SMILES	core dimer inh	IMP-1 inh	VIM-2 inhibitor	NadD inh
COc1ccc(CCN(C)CC(O)COc2ccc(C(C)=O)cc2OC)cc1OC (stereo not drawn)	7	-1	0	-2
Cc1ccc2nc(NC(=O)CSc3nc(=O)n(CCN(C)C)c4c3CCCC4)sc2c1	0	.	.	-12
COc1cc(NC(=O)c2ccco2)c(C(=O)O)cc1OC	-3	-2	-2	-4
O=c1c2ccccc2oc2cc(Br)ccc12	.	.	.	-10
CSCC[C@H](NC(=O)C1CCN(S(=O)(=O)c2ccc(C)cc2)CC1)C(=O)NCc1ccco1	8	5.9*	-2	0
O=C(NCC(c1ccco1)N1CCOCC1)C1CCCCC1 (stereo not drawn)	-1	.	.	7
CCC1([N+](=O)[O-])COC(c2ccc(OC)cc2)OC1 (stereo not drawn)	.	.	.	0
O=C(O)C1C2CCC(C2)C1C(=O)N1CCCC1 (stereo not drawn)	4	-2	-1	3
CC1(C)Cc2c(sc3[nH]c(=S)n(Cc4ccco4)c(=O)c23)CO1	1	-6	-5	7
CCn1cc(Cl)c(C(=O)Nc2nccs2)n1	.	-3	-5	-5
O=C/C=C/c1coc2ccc3ccccc3c2c1=O	7	-2	-2	.
COc1cc(/C=N/Nc2cccc(C)c2)cc(Br)c1O	.	-4	-4	26*
Cc1ccnc(NC(=O)Cc2ccc(-c3ccccc3)cc2)c1	16	12*	-2	3
O=C(/C=C1\NC2(CCCC2)Cc2ccccc21)C(=O)N/N=C/c1ccc(O)c(O)c1	15	-5	-2	38*
Cc1onc(-c2ccccc2)c1C(=O)N(C)CC(=O)Nc1ccc(F)c(F)c1F	.	.	.	1
COc1ccc(OC)c(NC(=O)COC(=O)c2cc3c(s2)CCC3)c1	77*	-2	-1	8
O=C(Cc1ccc(NC(=O)C2CCN(C(=O)c3ccccc3)CC2)cc1)Nc1cccc(C(=O)N2CCCCC2)c1	.	.	.	3
Cc1c(OC(=O)CNC(=O)OC(C)(C)C)ccc2c3c(c(=O)oc12)CCC3	-4	-1	23*	-3
Cc1ccc(-n2nc3c(c2NC(=O)c2cccs2)CS(=O)(=O)C3)c(C)c1	11	0	0	-2
O=C(/C=C/c1ccco1)NC(=S)Nc1cccc(C(=O)O)c1	9	8.9*	-4	-3
O=C1NN(c2ccccc2)C(=O)/C1=C/c1ccc(Sc2ccc(Cl)cc2)o1	4	-2	-1	52*
COC(=O)C(NC(=O)CCc1c(C)nc2c(c(C)nn2-c2ccccc2)c1C)C(C)C (stereo not drawn)	.	4.6*	2	-7
CCCCNC(=O)CSc1nnc(Cc2ccccc2)n1CC	-10	4.5*	-1	6
Cc1ccc(C)n1-c1ccc(-c2nnco2)cc1	67*	1	0	21
O=C(COc1ccc2c3c(c(=O)oc2c1)CCCC3)N1C[C@H]2C[C@@H](C1)c1cccc(=O)n1C2	1	1	9.1*	7
Cc1ccccc1C(=O)N1CCN(C(c2ccccc2)c2ccccc2)CC1	9	33*	-2	7
COC(=O)[C@]1(Cc2ccccc2)N[C@H](CN(C)C(=O)Nc2ccc(Cl)cc2)[C@@H]2C(=O)N(C)C(=O)[C@@H]21	.	.	.	-5
COc1ccc(CN2CCN(CCc3ccccc3)C(CCO)C2)c(O)c1 (stereo not drawn)	-3	-1	-3	-12
